Active and inactive are the calls of the source. No cut-off for these calls is given here.
What was measured:
[1] = biological target: Vascular endothelial growth factor A (Homo sapiens) (UniProt P15692); assay: Binding affinity to VEGF by surface plasmon resonance assay
HMVEC [2] = assay: Antiangiogenic activity in FGF1-stimulated HMVEC cells after 72 hrs by CellTiter assay; type: functional, cell-based; conditions: Homo sapiens
HMVEC [3] = assay: Antiangiogenic activity in FGF2-stimulated HMVEC cells after 72 hrs by CellTiter assay; type: functional, cell-based; conditions: Homo sapiens
HUVEC [4] = assay: Antiangiogenic activity in FGF2-stimulated HUVEC cells after 72 hrs by CellTiter assay; type: functional, cell-based; conditions: Homo sapiens
HMVEC [5] = assay: Antiangiogenic activity in VEGF-stimulated HMVEC cells after 72 hrs by CellTiter assay; type: functional, cell-based; conditions: Homo sapiens
HUVEC [6] = assay: Antiangiogenic activity in FGF1-stimulated HUVEC cells after 72 hrs by CellTiter assay; type: functional, cell-based; conditions: Homo sapiens
HUVEC [7] = assay: Antiangiogenic activity in VEGF-stimulated HUVEC cells after 72 hrs by CellTiter assay; type: functional, cell-based; conditions: Homo sapiens
[8] = biological target: Fibroblast growth factor 2 (Homo sapiens, UniProt P09038); assay: Binding affinity to FGF-2 by surface plasmon resonance assay
Fibroblast growth factor 2, sequence (P09038 143-288 limits assumed): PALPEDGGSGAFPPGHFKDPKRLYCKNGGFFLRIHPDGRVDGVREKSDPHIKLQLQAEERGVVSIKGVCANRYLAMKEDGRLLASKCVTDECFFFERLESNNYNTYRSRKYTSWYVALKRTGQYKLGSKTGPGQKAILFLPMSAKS
Summary of the method: (§1)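 Solution-affinity SPR on heparin-coated CM4 chips. FGF-1 measured in HBS-EP (10 mM HEPES pH 7.4, 150 mM NaCl, 3.0 mM EDTA, 0.005% polysorbate 20); FGF-2 measured in HBS-EP with 300 mM NaCl. Kd is the average of at least duplicate measurements ± SD.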

Plasma [9] = assay: Anticoagulant activity in pooled human plasma assessed as prolongation of the recalcification time at 0.1 mg/ml by Heptest assay; type: ADME, cell-free
Summary of the method: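 Heptest clotting time in pooled normal human plasma; normal range 13–20 s. Values are the mean of two determinations.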

Plasma [10] = assay: Anticoagulant activity in pooled human plasma assessed as activated partial thromboplastin time at 0.1 mg/ml; type: ADME, cell-free
Summary of the method: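 APTT of pooled normal human plasma measured with compound at 0–100 μg/mL in PBS on a ball coagulameter, using unfractionated heparin as the reference. Normal range 26–36 s; coefficient of variation 2% at 36 s and 5–7% at 90 s or above. Values are the mean of two determinations.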

[11] = biological target: Fibroblast growth factor 1 (Homo sapiens, UniProt P05230); assay: Binding affinity to FGF-1 by surface plasmon resonance assay
Fibroblast growth factor 1, sequence (P05230 whole entry): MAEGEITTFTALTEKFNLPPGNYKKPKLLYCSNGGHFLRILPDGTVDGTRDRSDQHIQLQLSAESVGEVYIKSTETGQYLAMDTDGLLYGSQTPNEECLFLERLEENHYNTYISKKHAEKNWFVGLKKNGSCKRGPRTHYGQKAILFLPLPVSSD
Summary of the method: as §1

Heparanase = biological target: T1, Heparanase (Homo sapiens, UniProt Q9Y251); assay: Inhibition of human recombinant heparanase after 2 to 24 hrs by WST1 dye based fondaparinux assay
T1 sequence (Q9Y251 whole entry): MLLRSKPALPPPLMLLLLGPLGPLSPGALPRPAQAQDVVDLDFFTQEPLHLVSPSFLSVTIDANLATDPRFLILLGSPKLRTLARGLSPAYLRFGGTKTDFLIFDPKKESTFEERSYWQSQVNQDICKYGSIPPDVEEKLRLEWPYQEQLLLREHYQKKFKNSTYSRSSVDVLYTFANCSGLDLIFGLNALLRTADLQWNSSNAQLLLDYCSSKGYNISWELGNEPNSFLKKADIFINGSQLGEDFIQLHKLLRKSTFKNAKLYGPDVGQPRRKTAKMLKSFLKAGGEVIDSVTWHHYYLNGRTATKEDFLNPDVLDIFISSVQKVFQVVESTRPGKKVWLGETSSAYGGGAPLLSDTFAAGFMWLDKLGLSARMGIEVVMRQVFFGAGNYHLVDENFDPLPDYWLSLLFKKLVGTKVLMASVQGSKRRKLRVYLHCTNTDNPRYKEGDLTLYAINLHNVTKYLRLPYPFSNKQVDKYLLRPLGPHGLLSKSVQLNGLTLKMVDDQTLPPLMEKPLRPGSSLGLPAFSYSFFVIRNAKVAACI

SMILES | Kd [1] [µM] | Activity (HMVEC [2]) | Activity (HMVEC [3]) | IC50 (HUVEC [4]) [µM] | Activity (HMVEC [5]) | IC50 (HUVEC [6]) [µM] | IC50 (HUVEC [7]) [µM] | Kd [8] [µM] | Time (Plasma [9]) [s] | APTT (Plasma [10]) [s] | Kd [11] [µM] | Ki (Heparanase) [µM]
CC(C)CCC[C@@H](C)[C@H]1CC[C@H]2[C@@H]3CC[C@H]4C[C@@H](O[C@H]5O[C@H](COS(=O)(=O)[O-])[C@@H](OS(=O)(=O)[O-])[C@H](OS(=O)(=O)[O-])[C@@H]5OS(=O)(=O)[O-])CC[C@]4(C)[C@H]3CC[C@]12C.[Na+].[Na+].[Na+].[Na+] | 3 | Active | Active | 2.9 | Active | 2.2 | 2.24 | > 3 | 23.9 | 36.1 | – | –
CC(C)CCC[C@@H](C)[C@H]1CC[C@H]2[C@@H]3CC[C@H]4C[C@@H](O[C@@H]5O[C@H](COS(=O)(=O)[O-])[C@@H](O[C@H]6O[C@H](COS(=O)(=O)[O-])[C@@H](O[C@H]7O[C@H](COS(=O)(=O)[O-])[C@@H](OS(=O)(=O)[O-])[C@H](OS(=O)(=O)[O-])[C@H]7OS(=O)(=O)[O-])[C@H](OS(=O)(=O)[O-])[C@H]6OS(=O)(=O)[O-])[C@H](OS(=O)(=O)[O-])[C@H]5OS(=O)(=O)[O-])CC[C@]4(C)[C@H]3CC[C@]12C.[Na+].[Na+].[Na+].[Na+].[Na+].[Na+].[Na+].[Na+].[Na+].[Na+] | 0.19 | Active | Active | 2.3 | Active | 2.5 | 1.6 | 0.547 | 29.2 | 51.6 | 0.0248 | 0.0091
CC(C)CCC[C@@H](C)[C@H]1CC[C@H]2[C@@H]3CC[C@H]4C[C@@H](OCc5cn(CCCO[C@H]6O[C@H](COS(=O)(=O)[O-])[C@@H](OS(=O)(=O)[O-])[C@H](O[C@H]7O[C@H](COS(=O)(=O)[O-])[C@@H](OS(=O)(=O)[O-])[C@H](O[C@H]8O[C@H](COS(=O)(=O)[O-])[C@@H](OS(=O)(=O)[O-])[C@H](OS(=O)(=O)[O-])[C@@H]8OS(=O)(=O)[O-])[C@@H]7OS(=O)(=O)[O-])[C@@H]6OS(=O)(=O)[O-])nn5)CC[C@]4(C)[C@H]3CC[C@]12C.[Na+].[Na+].[Na+].[Na+].[Na+].[Na+].[Na+].[Na+].[Na+].[Na+] | 0.26 | Active | Active | 1.2 | Active | 2.61 | 1.4 | 0.474 | 26.4 | 71.4 | 0.0143 | 0.0084
CC(C)CCC[C@@H](C)[C@H]1CC[C@H]2[C@@H]3CC[C@H]4C[C@@H](OCc5cn([C@@H]6O[C@H](COS(=O)(=O)[O-])[C@@H](O[C@H]7O[C@H](COS(=O)(=O)[O-])[C@@H](O[C@H]8O[C@H](COS(=O)(=O)[O-])[C@@H](OS(=O)(=O)[O-])[C@H](OS(=O)(=O)[O-])[C@H]8OS(=O)(=O)[O-])[C@H](OS(=O)(=O)[O-])[C@H]7OS(=O)(=O)[O-])[C@H](OS(=O)(=O)[O-])[C@H]6OS(=O)(=O)[O-])nn5)CC[C@]4(C)[C@H]3CC[C@]12C.[Na+].[Na+].[Na+].[Na+].[Na+].[Na+].[Na+].[Na+].[Na+].[Na+] | 0.79 | Active | Active | 1.2 | Active | 2.1 | 1.8 | 0.61 | 30.2 | 61.2 | 0.05 | 0.016
CC(C)CCC[C@@H](C)[C@H]1CC[C@H]2[C@@H]3CC[C@H]4C[C@@H](O[C@H]5O[C@H](COS(=O)(=O)[O-])[C@@H](OS(=O)(=O)[O-])[C@H](OS(=O)(=O)[O-])[C@@H]5O[C@H]5O[C@H](COS(=O)(=O)[O-])[C@@H](OS(=O)(=O)[O-])[C@H](OS(=O)(=O)[O-])[C@@H]5OS(=O)(=O)[O-])CC[C@]4(C)[C@H]3CC[C@]12C.[Na+].[Na+].[Na+].[Na+].[Na+].[Na+].[Na+] | 1.3 | Active | Active | 2.22 | Active | > 10 | 1.8 | – | 25.5 | 40.6 | – | –
CC(C)CCC[C@@H](C)[C@H]1CC[C@H]2[C@@H]3CC[C@H]4C[C@@H](O[C@@H]5O[C@H](COS(=O)(=O)[O-])[C@@H](O[C@@H]6O[C@H](COS(=O)(=O)[O-])[C@@H](OS(=O)(=O)[O-])[C@H](OS(=O)(=O)[O-])[C@H]6OS(=O)(=O)[O-])[C@H](OS(=O)(=O)[O-])[C@H]5OS(=O)(=O)[O-])CC[C@]4(C)[C@H]3CC[C@]12C.[Na+].[Na+].[Na+].[Na+].[Na+].[Na+].[Na+] | 1.35 | Active | Active | 5.6 | Active | 6 | 5.6 | 2 | 25.3 | 38.8 | 0.87 | –
CC(C)CCC[C@@H](C)[C@H]1CC[C@H]2[C@@H]3CC[C@H]4C[C@@H](OCc5cn([C@@H]6O[C@H](COS(=O)(=O)[O-])[C@@H](O[C@H]7O[C@H](COS(=O)(=O)[O-])[C@@H](OS(=O)(=O)[O-])[C@H](OS(=O)(=O)[O-])[C@H]7OS(=O)(=O)[O-])[C@H](OS(=O)(=O)[O-])[C@H]6OS(=O)(=O)[O-])nn5)CC[C@]4(C)[C@H]3CC[C@]12C.[Na+].[Na+].[Na+].[Na+].[Na+].[Na+].[Na+] | 1.93 | Active | Active | 4.17 | Active | 4.1 | 1.13 | – | 26.7 | 40.3 | – | –
CCCCCCCCCCCCCCCCCC(=O)NCCCO[C@@H]1O[C@H](COS(=O)(=O)[O-])[C@@H](O[C@H]2O[C@H](COS(=O)(=O)[O-])[C@@H](O[C@H]3O[C@H](COS(=O)(=O)[O-])[C@@H](OS(=O)(=O)[O-])[C@H](OS(=O)(=O)[O-])[C@H]3OS(=O)(=O)[O-])[C@H](OS(=O)(=O)[O-])[C@H]2OS(=O)(=O)[O-])[C@H](OS(=O)(=O)[O-])[C@H]1OS(=O)(=O)[O-].[Na+].[Na+].[Na+].[Na+].[Na+].[Na+].[Na+].[Na+].[Na+].[Na+] | 0.38 | Active | Active | – | Active | – | – | – | 24.9 | 51.1 | – | –
CC(C)CCC[C@@H](C)[C@H]1CC[C@H]2[C@@H]3CC[C@H]4C[C@@H](O[C@@H]5O[C@H](COS(=O)(=O)[O-])[C@@H](O[C@H]6O[C@H](COS(=O)(=O)[O-])[C@@H](OS(=O)(=O)[O-])[C@H](OS(=O)(=O)[O-])[C@H]6OS(=O)(=O)[O-])[C@H](OS(=O)(=O)[O-])[C@H]5OS(=O)(=O)[O-])CC[C@]4(C)[C@H]3CC[C@]12C.[Na+].[Na+].[Na+].[Na+].[Na+].[Na+].[Na+] | 1.2 | Active | Active | > 10 | Active | 4 | 5.2 | 2.2 | 23.9 | 38.6 | 0.56 | –

— ChEMBL document CHEMBL2057149 (J Med Chem, 2012)
